# ChEMBL document CHEMBL3120102, “Structure-based design, synthesis and biological evaluation of novel anthra[1,2-d]imidazole-6,11-dione homologues as potential antitumor agents” (2013)
# What was measured:
# Assay type in all cases: functional
# MDA-MB-231 = assay: Cytotoxicity against human MDA-MB-231 cells assessed as growth inhibition after 48 hrs by SRB assay
# Procedure, shortened: (§1)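 NCI 60-cell-line screen, five-dose stage: each cell line exposed for 48 h to five concentrations spanning five log steps; cellular protein measured by sulforhodamine B colorimetry. A time-zero cell control and plates without drug are used to derive GI50, TGI and LC50 from log-concentration dose-response curves.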
# NCI-H460 = assay: Cytotoxicity against human NCI-H460 cells assessed as growth inhibition after 48 hrs by SRB assay; procedure, shortened: as §1
# NCI-H226 = assay: Cytotoxicity against human NCI-H226 cells assessed as growth inhibition after 48 hrs by SRB assay; procedure, shortened: as §1
# SK-MEL-28 = assay: Cytotoxicity against human SK-MEL-28 cells assessed as growth inhibition after 48 hrs by SRB assay; procedure, shortened: as §1
# LOX IMVI = assay: Cytotoxicity against human LOXIMVI cells assessed as growth inhibition after 48 hrs by SRB assay
# Procedure, shortened: (§2)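 NCI 60-cell-line five-dose screen at […]. Drug exposure was 48 h, followed by sulforhodamine B protein staining. GI50, TGI and LC50 were calculated against a time-zero control and untreated plates, with dose–response curves plotted from log10 concentration.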
# HOP-62 = assay: Cytotoxicity against human HOP62 cells assessed as growth inhibition after 48 hrs by SRB assay; procedure, shortened: as §2
# SK-MEL-5 = assay: Cytotoxicity against human SK-MEL-5 cells assessed as growth inhibition after 48 hrs by SRB assay; procedure, shortened: as §1
# HT-29 = assay: Cytotoxicity against human HT-29 cells assessed as growth inhibition after 48 hrs by SRB assay; procedure, shortened: as §2
# M14 = assay: Cytotoxicity against human M14 cells assessed as growth inhibition after 48 hrs by SRB assay; procedure, shortened: as §2
# [1] = (§3) Cytotoxicity against human Hs578T cells assessed as growth inhibition after 48 hrs by SRB assay; details: Hs-578T; procedure, shortened: as §2
# Hs-578T = assay: as §3; procedure, shortened: as §2
# TK-10 = assay: Cytotoxicity against human TK10 cells assessed as growth inhibition after 48 hrs by SRB assay
# Procedure, shortened: (§4)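 NCI 60-cell-line screen, two stages. Five-dose testing at […]. Cellular protein measured by sulforhodamine B colorimetry after 48 h drug exposure. A time-zero control and drug-free plates are used to derive GI50, TGI and LC50 from dose-response curves plotted as log10 concentration per cell line.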
# SR = assay: Cytotoxicity against human SR cells assessed as growth inhibition after 48 hrs by SRB assay; procedure, shortened: as §4
# IGROV-1 = assay: Cytotoxicity against human IGROV1 cells assessed as growth inhibition after 48 hrs by SRB assay; procedure, shortened: as §2
# KM12 = assay: Cytotoxicity against human KM12 cells assessed as growth inhibition after 48 hrs by SRB assay; procedure, shortened: as §2
# SW-620 = assay: Cytotoxicity against human SW620 cells assessed as growth inhibition after 48 hrs by SRB assay; procedure, shortened: as §4
# COLO 205 = assay: Cytotoxicity against human COLO205 cells assessed as growth inhibition after 48 hrs by SRB assay; procedure, shortened: as §2
# CCRF-CEM = assay: Cytotoxicity against human CCRF-CEM cells assessed as growth inhibition after 48 hrs by SRB assay; procedure, shortened: as §2
# CAKI-1 = assay: Cytotoxicity against human CAKI-1 cells assessed as cell growth at 10 uM after 48 hrs by SRB assay; details: CAKI-1, 48 h, read-out: Activity
# OVCAR-3 = assay: Cytotoxicity against human OVCAR3 cells assessed as cell growth at 10 uM after 48 hrs by SRB assay; details: OVCAR-3, 48 h, read-out: Activity
# Procedure, shortened: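 First stage of the NCI 60 human tumour cell line screen: a single dose is tested against every line. Cell growth is read as cellular protein by sulforhodamine B colorimetry after 48 h of drug exposure, with reference to a time-zero control and to untreated plates.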
# [2] = (§5) Cytotoxicity against human NCI-ADR-RES cells assessed as growth inhibition after 48 hrs by SRB assay; procedure, shortened: as §1
# NCI/ADR-RES = assay: as §5; procedure, shortened: as §1
# MCF7 = assay: Cytotoxicity against human MCF7 cells assessed as growth inhibition after 48 hrs by SRB assay; procedure, shortened: as §1
# U-251 = assay: Cytotoxicity against human U251 cells assessed as growth inhibition after 48 hrs by SRB assay; procedure, shortened: as §4
# RPMI-8226 = assay: Cytotoxicity against human RPMI8226 cells assessed as growth inhibition after 48 hrs by SRB assay; procedure, shortened: as §1
# OVCAR-4 = assay: (§6) Cytotoxicity against human OVCAR4 cells assessed as growth inhibition after 48 hrs by SRB assay; procedure, shortened: as §1
# [3] = as §6; details: OVCAR-4, 48 h; procedure, shortened: as §1
# SN12C = assay: Cytotoxicity against human SN12C cells assessed as growth inhibition after 48 hrs by SRB assay; procedure, shortened: as §4
# ACHN = assay: Cytotoxicity against human ACHN cells assessed as growth inhibition after 48 hrs by SRB assay; procedure, shortened: as §2
# [4] = read-out: LC50 (the source's name)
smiles,measurement,setting,value
CCCSc1nc2ccc3c(c2[nH]1)C(=O)c1ccccc1C3=O,growth inhibition (GI),MDA-MB-231,Dose-dependent effect
same,GI50,"MDA-MB-231; MDA-MB-231, 48 h",5.14 µM
same,LC50,"MDA-MB-231; MDA-MB-231, 48 h",> 100 µM
same,TGI,"MDA-MB-231; MDA-MB-231, 48 h",> 100 µM
same,growth inhibition (GI),NCI-H460,Dose-dependent effect
same,GI50,"NCI-H460; NCI-H460, 48 h",44.7 µM
same,LC50,"NCI-H460; NCI-H460, 48 h",> 100 µM
same,TGI,"NCI-H460; NCI-H460, 48 h",> 100 µM
same,growth inhibition (GI),NCI-H226,Dose-dependent effect
same,GI50,"NCI-H226; NCI-H226, 48 h",4.37 µM
same,LC50,"NCI-H226; NCI-H226, 48 h",> 100 µM
same,TGI,"NCI-H226; NCI-H226, 48 h",> 100 µM
same,growth inhibition (GI),SK-MEL-28,Dose-dependent effect
same,GI50,"SK-MEL-28; SK-MEL-28, 48 h",> 100 µM
same,LC50,"SK-MEL-28; SK-MEL-28, 48 h",> 100 µM
same,TGI,"SK-MEL-28; SK-MEL-28, 48 h",> 100 µM
same,GI50,LOX IMVI,3.69 µM
same,LC50,LOX IMVI,> 100 µM
same,TGI,LOX IMVI,> 100 µM
same,growth inhibition (GI),LOX IMVI,Dose-dependent effect
same,growth inhibition (GI),HOP-62,Dose-dependent effect
same,GI50,"HOP-62; HOP-62, 48 h",1.94 µM
same,LC50 (concentration killing 50% of cells relative to time zero),"HOP-62; HOP-62, 48 h",9.36 µM
same,TGI,"HOP-62; HOP-62, 48 h",4.27 µM
same,growth inhibition (GI),SK-MEL-5,Dose-dependent effect
same,GI50,"SK-MEL-5; SK-MEL-5, 48 h",> 100 µM
same,LC50 (concentration killing 50% of cells relative to time zero),"SK-MEL-5; SK-MEL-5, 48 h",> 100 µM
same,TGI,"SK-MEL-5; SK-MEL-5, 48 h",> 100 µM
same,growth inhibition (GI),HT-29,Dose-dependent effect
same,GI50,"HT-29; HT-29, 48 h",> 100 µM
same,TGI,"HT-29; HT-29, 48 h",> 100 µM
same,CC50,"HT-29; HT-29, 48 h, read-out: LC50 (the source's name)",> 100 µM
same,growth inhibition (GI),M14,Dose-dependent effect
same,GI50,"M14; M14, 48 h",> 100 µM
same,LC50,"M14; M14, 48 h",> 100 µM
same,TGI,"M14; M14, 48 h",> 100 µM
same,GI50,[1],3.45 µM
same,TGI,[1],83 µM
same,CC50,[1]; [4],> 100 µM
same,growth inhibition (GI),Hs-578T,Dose-dependent effect
same,growth inhibition (GI),TK-10,Dose-dependent effect
same,GI50,"TK-10; TK-10, 48 h",3.25 µM
same,LC50,"TK-10; TK-10, 48 h",> 100 µM
same,TGI,"TK-10; TK-10, 48 h",21.6 µM
same,GI50,SR,4.63 µM
same,LC50 (50% lethal concentration),SR,> 100 µM
same,TGI,SR,> 100 µM
same,growth inhibition (GI),SR,Dose-dependent effect
same,growth inhibition (GI),IGROV-1,Dose-dependent effect
same,GI50,"IGROV-1; IGROV-1, 48 h",4.03 µM
same,LC50,"IGROV-1; IGROV-1, 48 h",> 100 µM
same,TGI,"IGROV-1; IGROV-1, 48 h",> 100 µM
same,growth inhibition (GI),KM12,Dose-dependent effect
same,GI50,"KM12; KM12, 48 h",> 100 µM
same,TGI,"KM12; KM12, 48 h",> 100 µM
same,CC50,"KM12; KM12, 48 h, read-out: LC50 (the source's name)",> 100 µM
same,growth inhibition (GI),SW-620,Dose-dependent effect
same,GI50,"SW-620; SW-620, 48 h",> 100 µM
same,LC50,"SW-620; SW-620, 48 h",> 100 µM
same,TGI,"SW-620; SW-620, 48 h",> 100 µM
same,growth inhibition (GI),COLO 205,Dose-dependent effect
same,GI50,"COLO 205; COLO 205, 48 h",> 100 µM
same,LC50,"COLO 205; COLO 205, 48 h",> 100 µM
same,TGI,"COLO 205; COLO 205, 48 h",> 100 µM
same,GI50,CCRF-CEM,> 100 µM
same,LC50,CCRF-CEM,> 100 µM
same,TGI,CCRF-CEM,> 100 µM
same,growth inhibition (GI),CCRF-CEM,Dose-dependent effect
same,growth at 10 µM,CAKI-1,45.5%
same,growth at 10 µM,OVCAR-3,62.7%
same,GI50,[2],2.37 µM
same,LC50 (concentration causing 50% net cell kill),[2],> 100 µM
same,TGI,[2],> 100 µM
same,growth inhibition (GI),NCI/ADR-RES,Dose-dependent effect
same,growth inhibition (GI),MCF7,Dose-dependent effect
same,GI50,"MCF7; MCF7, 48 h",57 µM
same,LC50 (concentration killing 50% of cells),"MCF7; MCF7, 48 h",> 100 µM
same,TGI,"MCF7; MCF7, 48 h",> 100 µM
same,growth inhibition (GI),U-251,Dose-dependent effect
same,GI50,"U-251; U-251, 48 h",7.05 µM
same,TGI,"U-251; U-251, 48 h",> 100 µM
same,CC50,"U-251; U-251, 48 h, read-out: LC50 (the source's name)",> 100 µM
same,growth inhibition (GI),RPMI-8226,Dose-dependent effect
same,GI50,"RPMI-8226; RPMI-8226, 48 h",> 100 µM
same,LC50 (concentration causing 50% net cell kill),"RPMI-8226; RPMI-8226, 48 h",> 100 µM
same,TGI,"RPMI-8226; RPMI-8226, 48 h",> 100 µM
same,growth inhibition (GI),OVCAR-4,Dose-dependent effect
same,GI50,[3],5.05 µM
same,LC50 (concentration killing 50% of cells),[3],> 100 µM
same,TGI,[3],> 100 µM
same,GI50,SN12C,14 µM
same,TGI,SN12C,> 100 µM
same,growth inhibition (GI),SN12C,Dose-dependent effect
same,CC50,SN12C; [4],> 100 µM
same,GI50,ACHN,2.69 µM
same,TGI,ACHN,42.8 µM
same,growth inhibition (GI),ACHN,Dose-dependent effect
same,CC50,ACHN; [4],> 100 µM
